In ChEMBL document CHEMBL1158558, “Design of potential reverse transcriptase inhibitor containing Isatin nucleus using molecular modeling studies” (Bioorg Med Chem, 2010):

Biological target: Human immunodeficiency virus type 1 reverse transcriptase (Human immunodeficiency virus 1) (UniProt Q72547)
Assay: Inhibition of HIV1 RT after 1 hr by ELISA relative to control
Set-up: concentration or dose not given beside the values
Conditions: concentration not given here
Procedure, shortened: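 RT inhibitors, diluted in lysis buffer, were mixed with reaction mixture and incubated 1 h at 37 °C. Samples were then transferred to microplate modules for 1 h at 37 °C and washed. Anti-DIG-POD (200 mU/ml) was added for 1 h at 37 °C, then washed again. ABTS substrate was developed at 15–25 °C for 10–30 min, and absorbance was read at 405 nm.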

Row | Structure (SMILES) | inhibition [%]
1 | CNc1ccc(CN2C(=O)/C(=N\n3cnnc3)c3cc(C)ccc32)cc1 | 0
2 | Cc1ccc2c(c1)/C(=N/n1cnnc1)C(=O)N2CN1CCOCC1 | 84.1
3 | Cc1ccc2c(c1)/C(=N/n1cnnc1)C(=O)N2CN1CCCCC1 | 89
4 | Cc1ccc2c(c1)/C(=N/n1cnnc1)C(=O)N2CN(C)C | 69.1
5 | Cc1ccc2c(c1)/C(=N/n1cnnc1)C(=O)N2CN1CCNCC1 | 90.9
